Reference: ChEMBL document CHEMBL1155317, “Design and optimisation of potent gp120-CD4 inhibitors” (Bioorg Med Chem Lett, 2009)
One block for each compound: values may come before it.

Experiments:
[1] = test system: Human immunodeficiency virus 1; assay: Antiviral activity against Human immunodeficiency virus 1 NL4-3 infected HeLaP4 cells after 5 days by beta-galactosidase reporter assay; type: functional, organism-based; details: Human immunodeficiency virus 1, NL4-3, HeLaP4, 120 h
Summary of the method: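 HeLa-P4 cells were premixed with NL4-3 virus and added at 10^5 cells/mL to wells containing diluted compound. Plates were incubated for 5 days at 37 °C in humidified 5% CO₂. Infection was quantified with a β-galactosidase reporter assay.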

[2] = Inhibition of HIV1 NL4-3 gp160 assessed as inhibition of interaction between gp120 and host CD4 receptor by cell-cell fusion assay; design: species or system Human immunodeficiency virus 1
Rattus norvegicus [3] = assay: Unbound volume of distribution in rat at 1 mg/kg, iv and 1 mg/kg, po; type: ADME, organism-based; details: in vivo
[4] = Half life in rat at 1 mg/kg, iv and 1 mg/kg, po; type: ADME, organism-based; details: in vivo
Rattus norvegicus [5] = assay: Unbound clearance in rat at 1 mg/kg, iv and 1 mg/kg, po; type: ADME, organism-based; details: in vivo
[6] = Fraction of compound absorbed in rat at 1 mg/kg, iv and 1 mg/kg, po; type: ADME, organism-based; details: in vivo, read-out: Fabs
[7] = Clearance in rat at 1 mg/kg, iv and 1 mg/kg, po; type: ADME, organism-based; details: in vivo
[8] = Bioavailability in rat at 1 mg/kg; type: ADME, organism-based; details: in vivo
[9] = test system: Human immunodeficiency virus 1; assay: Antiviral activity against Human immunodeficiency virus 1 isolate 04-116872_VL_186.32; type: functional
Summary of the method: (§1)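 Testing against these strains was contracted out and used the PhenoSense phenotypic antiviral assay.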

[10] = test system: Human immunodeficiency virus 1; assay: Antiviral activity against Human immunodeficiency virus 1 isolate 04-116867_VL_837.51; type: functional; summary of the method: as §1
[11] = test system: Human immunodeficiency virus 1; assay: Antiviral activity against Human immunodeficiency virus 1 isolate 04-116869_VL_833.52; type: functional; summary of the method: as §1
[12] = test system: Human immunodeficiency virus 1; assay: Antiviral activity against Human immunodeficiency virus 1 isolate 04-116871_VL_781.69; type: functional; summary of the method: as §1
[13] = test system: Human immunodeficiency virus 1; assay: Antiviral activity against Human immunodeficiency virus 1 isolate 04-116886_VL_578.66; type: functional; summary of the method: as §1
[14] = test system: Human immunodeficiency virus 1; assay: Antiviral activity against Human immunodeficiency virus 1 isolate 04-116889_VL_440.85; type: functional; summary of the method: as §1
[15] = test system: Human immunodeficiency virus 1; assay: Antiviral activity against Human immunodeficiency virus 1 isolate 04-116883_VL_432.63; type: functional; summary of the method: as §1
[16] = test system: Human immunodeficiency virus 1; assay: Antiviral activity against Human immunodeficiency virus 1 isolate 04-116881_VL_338.52; type: functional; summary of the method: as §1
[17] = test system: Human immunodeficiency virus 1; assay: Antiviral activity against Human immunodeficiency virus 1 isolate 04-116873_VL_754.51; type: functional; summary of the method: as §1
[18] = test system: Human immunodeficiency virus 1; assay: Antiviral activity against Human immunodeficiency virus 1 isolate 04-116893_VL_193.95; type: functional; summary of the method: as §1
[19] = test system: Human immunodeficiency virus 1; assay: Antiviral activity against Human immunodeficiency virus 1 isolate 04-116885_VL_530.54; type: functional; summary of the method: as §1
[20] = test system: Human immunodeficiency virus 1; assay: Antiviral activity against Human immunodeficiency virus 1 isolate 04-116890_VL_781.45; type: functional; summary of the method: as §1
[21] = test system: Human immunodeficiency virus 1; assay: Antiviral activity against Human immunodeficiency virus 1 isolate 04-116874_VL_560.34; type: functional; summary of the method: as §1
[22] = test system: Human immunodeficiency virus 1; assay: Antiviral activity against Human immunodeficiency virus 1 HXB2; type: functional; summary of the method: as §1
[23] = test system: Human immunodeficiency virus 1; assay: Antiviral activity against Human immunodeficiency virus 1 isolate 04-116870_VL_181.51; type: functional; summary of the method: as §1
[24] = test system: Human immunodeficiency virus 1; assay: Antiviral activity against Human immunodeficiency virus 1 isolate 04-116884_VL_328.45; type: functional; summary of the method: as §1
[25] = test system: Human immunodeficiency virus 1; assay: Antiviral activity against Human immunodeficiency virus 1 isolate 04-116879_VL_988.03; type: functional; summary of the method: as §1
[26] = test system: Human immunodeficiency virus 1; assay: Antiviral activity against Human immunodeficiency virus 1 isolate 04-116877_VL_938.28; type: functional; summary of the method: as §1
[27] = test system: Human immunodeficiency virus 1; assay: Antiviral activity against Human immunodeficiency virus 1 isolate 04-116875_VL_279.69; type: functional; summary of the method: as §1
[28] = test system: Human immunodeficiency virus 1; assay: Antiviral activity against Human immunodeficiency virus 1 isolate 04-116878_VL_241.32; type: functional; summary of the method: as §1
[29] = test system: Human immunodeficiency virus 1; assay: Antiviral activity against Human immunodeficiency virus 1 isolate 04-116868_VL_518.14; type: functional; summary of the method: as §1
[30] = test system: Human immunodeficiency virus 1; assay: Antiviral activity against Human immunodeficiency virus 1 isolate 04-116892_VL_534.93; type: functional; summary of the method: as §1
[31] = test system: Human immunodeficiency virus 1; assay: Antiviral activity against Human immunodeficiency virus 1 isolate 04-116882_VL_624.75; type: functional; summary of the method: as §1
[32] = test system: Human immunodeficiency virus 1; assay: Antiviral activity against Human immunodeficiency virus 1 isolate 04-116888_VL_113.66; type: functional; summary of the method: as §1
[33] = test system: Human immunodeficiency virus 1; assay: Antiviral activity against Human immunodeficiency virus 1 JRCSF; type: functional, Human immunodeficiency virus type 1 (JRCSF ISOLATE); summary of the method: as §1
[34] = test system: Human immunodeficiency virus 1; assay: Antiviral activity against Human immunodeficiency virus 1 isolate 04-116876_VL_969.72; type: functional; summary of the method: as §1
[35] = test system: Human immunodeficiency virus 1; assay: Antiviral activity against Human immunodeficiency virus 1 isolate 04-116880_VL_696.65; type: functional; summary of the method: as §1
[36] = Metabolic stability in human liver microsomes assessed as half life; type: ADME, Microsome

Structure (SMILES): CNC(=O)c1nccc2c(O[C@@H](C)C(=O)N3CCN(C(=O)c4ccccc4)C[C@H]3C)ccc(F)c12
IC50 [1]: 20 nM
IC50 [2]: 31 nM

Structure (SMILES): CNC(=O)c1cc(OC)c(O[C@@H](C)C(=O)N2CCN(c3nccc4[nH]cnc34)C[C@H]2C)cn1
IC50 [1]: 7 nM
IC50 [2]: 24 nM

Structure (SMILES): CNC(=O)c1nccc2c(O[C@@H](C)C(=O)N3CCN(C(=O)c4ccccc4)C[C@H]3C)cccc12
Vdu (Rattus norvegicus [3]): 3.5 L/kg
IC50 [1]: 1.5 nM
half-life [4]: 30 min
CL free (Rattus norvegicus [5]): 90 mL/min/kg
IC50 [2]: 21 nM
Fa [6]: 55%
clearance [7]: 41 mL/min/kg
bioavailability [8]: 45%

Structure (SMILES): CNC(=O)c1ccc2c(O[C@@H](C)C(=O)N3CCN(C(=O)c4ccccc4)C[C@H]3C)cccc2n1
IC50 [1]: > 4000 nM
IC50 [2]: 78 nM

Structure (SMILES): CNC(=O)c1ccc(O[C@@H](C)C(=O)N2CCN(C(=O)c3ccccc3)C[C@H]2C)c2cccnc12
IC50 [2]: 1260 nM

Structure (SMILES): CNc1nccc2c(O[C@@H](C)C(=O)N3CCN(C(=O)c4ccccc4)C[C@H]3C)cccc12
IC50 [2]: 61 nM

Structure (SMILES): Cc1nc2c(OC(C)C(=O)N3CCN(C(=O)c4ccccc4)C[C@H]3C)cccc2o1 (some centres undefined)
IC50 [2]: 2040 nM

Structure (SMILES): CNC(=O)c1cc(OC)c(O[C@@H](C)C(=O)N2CCN(c3nccc4ccccc34)C[C@H]2C)cn1
IC90 [9]: 36 nM
Vdu (Rattus norvegicus [3]): 9.4 L/kg
IC90 [10]: 40 nM
IC90 [11]: 24 nM
IC50 [1]: 0.12 nM
IC90 [12]: 0.5 nM
IC90 [13]: 120 nM
IC90 [14]: 5 nM
IC90 [15]: > 666 nM
IC90 [16]: 201 nM
IC90 [17]: 1.3 nM
IC90 [18]: 23 nM
IC90 [19]: 8 nM
half-life [4]: 30 min
IC90 [20]: 144 nM
IC90 [21]: 5 nM
IC90 [22]: 1.4 nM
CL free (Rattus norvegicus [5]): 198 mL/min/kg
IC90 [23]: 6 nM
IC50 [2]: 0.29 nM
Fa [6]: 100%
IC90 [24]: 0.8 nM
IC90 [25]: 8 nM
IC90 [26]: 2 nM
IC90 [27]: 14 nM
clearance [7]: 48 mL/min/kg
IC90 [28]: 230 nM
bioavailability [8]: 21%
IC90 [29]: 1 nM
IC90 [30]: 199 nM
IC90 [31]: 3 nM
half-life [36]: 4 min
IC90 [32]: 324 nM
IC90 [33]: 0.3 nM
IC90 [34]: 37 nM
IC90 [35]: 276 nM

Structure (SMILES): CNC(=O)c1cc(OC)c(O[C@@H](C)C(=O)N2CCN(c3nccc4ncccc34)C[C@H]2C)cn1
IC50 [1]: 126 nM
IC50 [2]: 29 nM

Structure (SMILES): CC(Oc1cccc2cnccc12)C(=O)N1CCN(C(=O)c2ccccc2)C[C@H]1C (some centres undefined)
IC50 [1]: 492 nM
IC50 [2]: 103 nM

Second part, the compound after the results:

IC50 [1]: 6 nM
IC50 [2]: 24 nM
Structure (SMILES): CNC(=O)c1cc(OC)c(O[C@@H](C)C(=O)N2CCN(c3nccc4[nH]ncc34)C[C@H]2C)cn1

IC90 [9]: > 2220 nM
Vdu (Rattus norvegicus [3]): 2.2 L/kg
IC90 [10]: 383 nM
IC90 [11]: 122 nM
IC90 [12]: 9 nM
IC90 [13]: > 2220 nM
IC90 [14]: 56 nM
IC90 [15]: > 2220 nM
IC90 [16]: 299 nM
IC90 [17]: 21 nM
IC90 [18]: 354 nM
IC90 [19]: 178 nM
IC90 [20]: 170 nM
IC90 [21]: 71 nM
IC90 [22]: 13 nM
IC90 [23]: 44 nM
IC50 [2]: 14 nM
Fa [6]: 100%
IC90 [24]: 9 nM
IC90 [25]: 242 nM
IC90 [26]: 21 nM
IC90 [27]: 213 nM
IC90 [28]: > 2220 nM
IC90 [29]: 26 nM
IC90 [30]: > 2220 nM
IC90 [31]: 106 nM
IC90 [32]: > 2220 nM
IC90 [33]: 4 nM
IC90 [34]: 436 nM
IC90 [35]: > 2220 nM
Structure (SMILES): CNC(=O)c1cc(OC)c(O[C@@H](C)C(=O)N2CCN(C(=O)c3ccccc3)C[C@H]2C)cn1

IC50 [2]: 21200 nM
Structure (SMILES): CNC(=O)c1ccc(O[C@@H](C)C(=O)N2CCN(C(=O)c3ccccc3)C[C@H]2C)c2ccncc12

IC50 [1]: 271 nM
IC50 [2]: 99 nM
Structure (SMILES): CC(Oc1cccc2ncccc12)C(=O)N1CCN(C(=O)c2ccccc2)C[C@H]1C (some centres undefined)

IC50 [2]: 834 nM
Structure (SMILES): Cc1nc2c(OC(C)C(=O)N3CCN(C(=O)c4ccccc4)C[C@H]3C)cccc2[nH]1 (some centres undefined)

IC50 [2]: 493 nM
Structure (SMILES): CC(Oc1cccc2nccnc12)C(=O)N1CCN(C(=O)c2ccccc2)C[C@H]1C (some centres undefined)
